In ChEMBL document CHEMBL1146563, “CT2108A and B: New fatty acid synthase inhibitors as antifungal agents” (J Nat Prod, 2003):
Values after ≈ are worked out from the molar mass of the structure shown. Active and inactive are the calls of the source. No cut-off for these calls is given here.

Legend:
[1] = Inhibition of Candida albicans SC5314 FAS by spectrophotometry
Candida albicans [2] = assay: Antifungal activity against Candida albicans by microdilution spectrophotometric method in presence of mysteric acid; assay type: functional
Method in brief: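 Growth inhibition of C. albicans in a medium supplemented with 1.0% Tween 40 and 0.03% mysteric acid (long-chain fatty acids).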

Cryptococcus neoformans [3] = assay: Antifungal activity against Cryptococcus neoformans after 48 hrs; assay type: functional
Method in brief: (§1)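 Minimum inhibitory concentration against clinical isolates, read at 24 h and at 48 h. Isolates tested: C. albicans 4, C. tropicalis 1, C. lusitaniae 3, C. guilliermondii 1, C. krusei 3, C. glabrata 3, C. parapsilosis 4, C. dubliniensis 2, S. cerevisiae 4, Cryptococcus neoformans 2, Cryptococcus laurentii 2.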

Fatty acid synthase = Fatty acid synthase (Homo sapiens, UniProt P49327); assay: Inhibition of FAS in human ZR-75-1 cells by spectrophotometry; assay type: cell-based
Candida dubliniensis [4] = assay: Antifungal activity against Candida dubliniensis after 48 hrs; assay type: functional; method in brief: as §1
Clavispora lusitaniae [5] = assay: Antifungal activity against Candida lusitaniae after 48 hrs; assay type: functional; method in brief: as §1
Pichia kudriavzevii [6] = assay: Antifungal activity against Candida krusei after 48 hrs; assay type: functional; method in brief: as §1
[7] = system: Meyerozyma guilliermondii; assay: Antifungal activity against Candida guilliermondii after 48 hrs; assay type: functional; method in brief: as §1
Nakaseomyces glabratus [8] = assay: Antifungal activity against Candida glabrata after 24 hrs; assay type: functional; method in brief: as §1
Cryptococcus neoformans [9] = assay: Antifungal activity against Cryptococcus neoformans after 24 hrs; assay type: functional; method in brief: as §1
Saccharomyces cerevisiae [10] = assay: Antifungal activity against Saccharomyces cerevisiae after 24 hrs; assay type: functional; method in brief: as §1
Pichia kudriavzevii [11] = assay: Antifungal activity against Candida krusei after 24 hrs; assay type: functional; method in brief: as §1
Nakaseomyces glabratus [12] = assay: Antifungal activity against Candida glabrata after 48 hrs; assay type: functional; method in brief: as §1
Candida albicans [13] = assay: Antifungal activity against Candida albicans after 48 hrs; assay type: functional; method in brief: as §1
Candida albicans [14] = assay: Antifungal activity against Candida albicans after 24 hrs; assay type: functional; method in brief: as §1
Papiliotrema laurentii [15] = assay: Antifungal activity against Cryptococcus laurentii after 48 hrs; assay type: functional; method in brief: as §1
Saccharomyces cerevisiae [16] = assay: Antifungal activity against Saccharomyces cerevisiae after 48 hrs; assay type: functional; method in brief: as §1
Candida dubliniensis [17] = assay: Antifungal activity against Candida dubliniensis after 24 hrs; assay type: functional; method in brief: as §1
Candida parapsilosis [18] = assay: Antifungal activity against Candida parapsilosis after 24 hrs; assay type: functional; conditions: Lodderomyces parapsilosis; method in brief: as §1
[19] = system: Meyerozyma guilliermondii; assay: Antifungal activity against Candida guilliermondii after 24 hrs; assay type: functional; method in brief: as §1
Candida parapsilosis [20] = assay: Antifungal activity against Candida parapsilosis after 48 hrs; assay type: functional; conditions: Lodderomyces parapsilosis; method in brief: as §1
Candida albicans [21] = assay: Antifungal activity against Candida albicans assessed as clear zone of inhibition by disk diffusion assay; assay type: functional
Method in brief: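 Disk diffusion on C. albicans; the zone of inhibition is measured in mm.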

Papiliotrema laurentii [22] = assay: Antifungal activity against Cryptococcus laurentii after 24 hrs; assay type: functional; method in brief: as §1
Candida albicans [23] = assay: Antifungal activity against Candida albicans by microdilution spectrophotometric method; assay type: functional
Clavispora lusitaniae [24] = assay: Antifungal activity against Candida lusitaniae after 24 hrs; assay type: functional; method in brief: as §1
Candida tropicalis [25] = assay: Antifungal activity against Candida tropicalis after 24 hrs; assay type: functional; method in brief: as §1
Candida tropicalis [26] = assay: Antifungal activity against Candida tropicalis after 48 hrs; assay type: functional; method in brief: as §1
Candida albicans [27] = assay: Antifungal activity against Candida albicans assessed as hazy zone of inhibition by disk diffusion assay; assay type: functional
Method in brief: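 Disk diffusion on C. albicans; the zone of growth inhibition around the disk is read and reported as diameter in mm.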

Fatty acid synthase, sequence (P49327 whole entry): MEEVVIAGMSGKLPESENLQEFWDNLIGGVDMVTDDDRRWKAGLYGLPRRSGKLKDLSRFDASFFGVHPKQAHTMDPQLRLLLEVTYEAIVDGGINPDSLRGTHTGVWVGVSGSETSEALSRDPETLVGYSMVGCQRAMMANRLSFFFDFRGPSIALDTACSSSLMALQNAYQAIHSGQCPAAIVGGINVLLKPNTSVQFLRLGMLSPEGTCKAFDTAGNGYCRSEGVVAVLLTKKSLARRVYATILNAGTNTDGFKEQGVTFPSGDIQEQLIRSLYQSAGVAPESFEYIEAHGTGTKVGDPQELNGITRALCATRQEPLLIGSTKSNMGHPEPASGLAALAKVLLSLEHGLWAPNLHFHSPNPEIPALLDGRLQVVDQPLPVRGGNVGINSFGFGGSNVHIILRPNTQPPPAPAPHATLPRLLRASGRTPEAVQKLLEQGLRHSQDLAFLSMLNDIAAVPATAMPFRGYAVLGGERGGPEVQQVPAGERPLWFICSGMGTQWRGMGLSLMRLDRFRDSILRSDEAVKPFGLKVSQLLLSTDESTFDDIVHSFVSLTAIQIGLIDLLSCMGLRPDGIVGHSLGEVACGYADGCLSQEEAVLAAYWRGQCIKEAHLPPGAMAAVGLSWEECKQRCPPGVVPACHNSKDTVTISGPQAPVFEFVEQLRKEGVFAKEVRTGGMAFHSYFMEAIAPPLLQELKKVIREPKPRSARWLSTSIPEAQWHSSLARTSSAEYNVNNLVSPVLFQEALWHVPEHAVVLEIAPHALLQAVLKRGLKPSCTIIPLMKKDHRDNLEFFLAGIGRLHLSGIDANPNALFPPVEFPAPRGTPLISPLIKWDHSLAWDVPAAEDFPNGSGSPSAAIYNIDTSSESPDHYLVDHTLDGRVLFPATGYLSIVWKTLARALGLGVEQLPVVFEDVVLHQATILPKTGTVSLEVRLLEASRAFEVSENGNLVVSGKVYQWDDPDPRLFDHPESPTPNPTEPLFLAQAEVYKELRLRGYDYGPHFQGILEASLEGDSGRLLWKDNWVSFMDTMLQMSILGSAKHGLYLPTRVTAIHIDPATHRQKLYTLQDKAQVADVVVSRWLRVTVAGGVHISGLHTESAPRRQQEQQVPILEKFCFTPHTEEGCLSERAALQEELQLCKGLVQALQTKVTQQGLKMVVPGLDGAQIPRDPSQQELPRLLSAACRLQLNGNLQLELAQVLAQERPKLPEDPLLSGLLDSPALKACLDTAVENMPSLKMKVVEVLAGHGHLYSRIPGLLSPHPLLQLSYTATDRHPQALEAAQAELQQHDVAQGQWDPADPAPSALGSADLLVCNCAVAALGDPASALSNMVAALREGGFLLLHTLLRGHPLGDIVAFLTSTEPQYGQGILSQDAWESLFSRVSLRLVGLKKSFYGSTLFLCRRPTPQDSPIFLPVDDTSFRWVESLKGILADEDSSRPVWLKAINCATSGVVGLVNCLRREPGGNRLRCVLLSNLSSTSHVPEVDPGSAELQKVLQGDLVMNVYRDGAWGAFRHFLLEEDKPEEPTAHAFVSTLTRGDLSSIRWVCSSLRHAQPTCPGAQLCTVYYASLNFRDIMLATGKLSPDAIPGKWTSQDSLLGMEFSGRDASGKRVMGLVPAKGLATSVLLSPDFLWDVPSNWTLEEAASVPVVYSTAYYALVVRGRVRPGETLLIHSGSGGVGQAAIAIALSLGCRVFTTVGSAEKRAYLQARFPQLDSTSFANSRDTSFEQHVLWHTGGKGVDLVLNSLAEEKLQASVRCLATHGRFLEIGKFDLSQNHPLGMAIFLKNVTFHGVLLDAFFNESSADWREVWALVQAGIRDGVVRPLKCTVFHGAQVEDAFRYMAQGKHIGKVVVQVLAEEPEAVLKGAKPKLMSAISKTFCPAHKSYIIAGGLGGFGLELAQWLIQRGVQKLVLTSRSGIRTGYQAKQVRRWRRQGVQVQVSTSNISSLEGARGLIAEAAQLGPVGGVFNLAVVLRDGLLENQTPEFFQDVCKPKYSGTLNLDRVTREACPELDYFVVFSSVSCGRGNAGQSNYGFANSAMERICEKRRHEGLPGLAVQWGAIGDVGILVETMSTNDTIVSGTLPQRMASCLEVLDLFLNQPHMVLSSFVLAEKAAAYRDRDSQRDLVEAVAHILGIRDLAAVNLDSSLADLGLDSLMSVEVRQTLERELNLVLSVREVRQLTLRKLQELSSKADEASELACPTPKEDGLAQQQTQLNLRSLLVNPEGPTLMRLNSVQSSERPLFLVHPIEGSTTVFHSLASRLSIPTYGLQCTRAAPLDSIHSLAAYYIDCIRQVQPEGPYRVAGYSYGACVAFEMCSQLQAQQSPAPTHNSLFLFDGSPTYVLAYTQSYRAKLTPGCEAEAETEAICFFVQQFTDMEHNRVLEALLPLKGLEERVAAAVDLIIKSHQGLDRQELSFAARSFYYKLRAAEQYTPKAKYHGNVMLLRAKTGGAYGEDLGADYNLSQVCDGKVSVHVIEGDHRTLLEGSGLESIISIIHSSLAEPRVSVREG

Row | IC50 [1] | MIC (Candida albicans [2]) | MIC (Cryptococcus neoformans [3]) | IC50 (Fatty acid synthase) | MIC (Candida dubliniensis [4]) | MIC (Clavispora lusitaniae [5]) | MIC (Pichia kudriavzevii [6]) | MIC [7] | MIC (Nakaseomyces glabratus [8]) | MIC (Cryptococcus neoformans [9]) | MIC (Saccharomyces cerevisiae [10]) | MIC (Pichia kudriavzevii [11]) | MIC (Nakaseomyces glabratus [12]) | MIC (Candida albicans [13]) | MIC (Candida albicans [14]) | MIC (Papiliotrema laurentii [15]) | MIC (Saccharomyces cerevisiae [16]) | MIC (Candida dubliniensis [17]) | MIC (Candida albicans [23]) | Compound | MFC (Candida albicans [23]) | further results
1 | 160 µg/mL (≈ 414 µM) | 50 µg/mL | 3.12 µg/mL (≈ 8.07 µM) | > 2590 µM | 18.8 µg/mL (≈ 48.7 µM) | 37.5 µg/mL (≈ 97 µM) | 25 µg/mL (≈ 64.7 µM) | 1.6 µg/mL (≈ 4.14 µM) | 29.2 µg/mL (≈ 75.6 µM) | 25 µg/mL (≈ 64.7 µM) | 5.9 µg/mL (≈ 15.3 µM) | 12.5 µg/mL (≈ 32.3 µM) | 83.3 µg/mL (≈ 216 µM) | 7.8 µg/mL (≈ 20.2 µM) | 3.9 µg/mL (≈ 10.1 µM) | 6.25 µg/mL (≈ 16.2 µM) | 20.3 µg/mL (≈ 52.5 µM) | 9.4 µg/mL (≈ 24.3 µM) | 6.25 µg/mL (≈ 16.2 µM) | C/C=C/C=C/C=C/C1=CC2=CC(=O)[C@](C)(OC(=O)C[C@H](C)O)C(=O)C23OC3O1 (stereo not given in full) | 25 µg/mL (≈ 64.7 µM) | MIC (Candida parapsilosis [18]): 15.6 µg/mL (≈ 40.4 µM); MIC [19]: < 1.6 µg/mL; MIC (Candida parapsilosis [20]): 62.5 µg/mL (≈ 162 µM); inhibition zone (IZ) (Candida albicans [21]): 8 mm; Activity (Papiliotrema laurentii [22]): Active; MIC (Clavispora lusitaniae [24]): 8.3 µg/mL (≈ 21.5 µM)
2 | 250 µg/mL (≈ 675 µM) | 50 µg/mL | < 1.6 µg/mL | > 2700 µM | 12.5 µg/mL (≈ 33.7 µM) | 41.6 µg/mL (≈ 112 µM) | 50 µg/mL (≈ 135 µM) | 1.6 µg/mL (≈ 4.32 µM) | 25 µg/mL (≈ 67.5 µM) | < 1.6 µg/mL | 8.2 µg/mL (≈ 22.1 µM) | 25 µg/mL (≈ 67.5 µM) | 50 µg/mL (≈ 135 µM) | 7.8 µg/mL (≈ 21.1 µM) | 7.8 µg/mL (≈ 21.1 µM) | < 1.6 µg/mL | 25 µg/mL (≈ 67.5 µM) | 12.5 µg/mL (≈ 33.7 µM) | 3.13 µg/mL (≈ 8.45 µM) | C/C=C/C=C/C=C/C1=CC2=CC(=O)[C@](C)(OC(=O)C[C@H](C)O)C(=O)C2=CO1 | 6.25 µg/mL (≈ 16.9 µM) | MIC (Candida parapsilosis [18]): 14.8 µg/mL (≈ 40 µM); MIC [19]: < 1.6 µg/mL; MIC (Candida parapsilosis [20]): 50 µg/mL (≈ 135 µM); MIC (Candida tropicalis [25]): 6.25 µg/mL (≈ 16.9 µM); inhibition zone (IZ) (Candida albicans [21]): 10 mm; MIC (Papiliotrema laurentii [22]): < 1.6 µg/mL; MIC (Clavispora lusitaniae [24]): 16.3 µg/mL (≈ 44 µM); MIC (Candida tropicalis [26]): 6.25 µg/mL (≈ 16.9 µM)

Row | Compound | IC50 [1] | MIC (Candida albicans [2]) | MIC (Cryptococcus neoformans [3]) | IC50 (Fatty acid synthase) | MIC (Candida dubliniensis [4]) | MIC (Clavispora lusitaniae [5]) | MIC (Pichia kudriavzevii [6]) | MIC [7] | MIC (Nakaseomyces glabratus [8]) | MIC (Cryptococcus neoformans [9]) | MIC (Saccharomyces cerevisiae [10]) | MIC (Pichia kudriavzevii [11]) | MIC (Nakaseomyces glabratus [12]) | MIC (Candida albicans [13]) | MIC (Candida albicans [14]) | MIC (Papiliotrema laurentii [15]) | MIC (Saccharomyces cerevisiae [16]) | MIC (Candida dubliniensis [17]) | MIC (Candida albicans [23]) | MFC (Candida albicans [23]) | further results
3 | C/C=C/C/C=C/CCC(=O)[C@H]1O[C@H]1C(N)=O [CERULENIN] | 0.5 µg/mL (≈ 2.24 µM) | > 1000 µg/mL | – | 2.24 µM | – | – | – | – | – | – | – | – | – | – | – | – | – | – | 5 µg/mL (≈ 22.4 µM) | 5 µg/mL (≈ 22.4 µM) | inhibition zone (IZ) (Candida albicans [27]): 20 mm
